Experimental data gathered from unrelated publications.
Protocols differ between the studies behind these lines.
Organism: Trypanosoma cruzi
Read-out: parasite growth

| SMILES | technique | cell line | strain | time | setting | IC50 [µM] |
| --- | --- | --- | --- | --- | --- | --- |
| O=C(N[C@@H](Cc1ccccc1)C(=O)c1c[nH]nn1)[C@H](Cc1ccccc1)NC(=O)N1CCOCC1 |  |  | TULAHUEN |  | intracellular, amastigote | > 64 |
| c1ccc2c(N3CCCCC3)nc(-c3cnccn3)nc2c1 | imaging | U2OS |  |  | intracellular, amastigote | 18.6 |
| O=C(Cn1ccnc1[N+](=O)[O-])NCc1ccccc1 |  |  | TULAHUEN |  | intracellular, amastigote | 1.2 |
| C=C1CC[C@H]2C(C)=CC[C@H]3C(=C)C(=O)O[C@@H]3[C@@H]12 |  |  |  | 72 h | epimastigote | 1.9 |
| Cn1ccnc1-c1nc(N2CCCCC2)c2ccccc2n1 | imaging | U2OS |  |  | intracellular, amastigote | 3.89 |
| Cc1cc(NC(=O)Nc2ccc3c(c2)OC(F)(F)O3)cc(C(F)(F)F)n1 |  |  | TULAHUEN |  | intracellular, amastigote | 1.1 |
| O=C(N[C@H](CCc1ccccc1)C(=O)c1cc(Cc2ccccc2)on1)[C@H](Cc1ccccc1)NC(=O)N1CCOCC1 |  |  | TULAHUEN |  | intracellular, amastigote | > 64 |
| c1ccc(C2CCN(c3nc(-c4cnn5c4CCCC5)nc4ccccc34)C2)nc1 (stereo not shown) | imaging | U2OS |  |  | intracellular, amastigote | 4.31 |
| C[Si](C)(C)c1cc(C(=O)[C@H](Cc2ccccc2)NC(=O)[C@H](Cc2ccccc2)NC(=O)N2CCOCC2)no1 (mixture of isomers) |  |  | TULAHUEN |  | intracellular, amastigote | > 64 |
| FC(F)(F)c1ccccc1-c1nc(N2CCC(c3ccccn3)C2)c2ccccc2n1 (stereo not shown) | imaging | U2OS |  |  | intracellular, amastigote | 7.43 |
| O=C(N[C@@H](Cc1ccccc1)C(=O)c1cc(-c2ccccc2)on1)[C@H](Cc1ccccc1)NC(=O)N1CCOCC1 (single isomer, unassigned) |  |  | TULAHUEN |  | intracellular, amastigote | > 64 |
| O=C(Cn1ccnc1[N+](=O)[O-])NCc1ccccc1 |  |  |  |  | epimastigote | 23 |
| C[C@@H]1[C@H](O)[C@@H](C)/C=C/C=C/C=C/C=C/C=C/C=C/C=C/[C@H](O[C@@H]2O[C@H](C)[C@@H](O)[C@H](N)[C@@H]2O)C[C@@H]2O[C@](O)(C[C@@H](O)C[C@@H](O)[C@H](O)CC[C@@H](O)C[C@@H](O)CC(=O)O[C@H]1C)C[C@H](O)[C@H]2C(=O)O |  | NIH3T3 | TULAHUEN | 96 h | intracellular, amastigote | 0.48 |
| O=C(N[C@@H](Cc1ccccc1)C(=O)c1nc2ccccc2o1)[C@H](Cc1ccccc1)NC(=O)N1CCOCC1 |  |  | TULAHUEN |  | intracellular, amastigote | 31.5 |
| Oc1cccc(-c2nc(N3CCC(c4ccccn4)C3)c3ccccc3n2)c1 (stereo not shown) | imaging | U2OS |  |  | intracellular, amastigote | 4.22 |
| O=C(Cn1ccnc1[N+](=O)[O-])NCc1ccccc1 |  | L929 | TULAHUEN | 7 days | intracellular, amastigote | 3.84 |
